7 compounds from ChEMBL document CHEMBL4622834, “Synthesis and antiproliferative activity of sulfonamide-based peptidomimetic calpain inhibitors” (Bioorg Med Chem, 2020) can be followed below.

pKi: −log10 of the molar value. Active and inactive are the calls of the source. The calls are words filed in the database; no cut-off is given here. Where a SMILES comes first, the peptide text is derived from it. The star is where a group is joined. Cbz = O=C(OCc1ccccc1)*

One assay has as its system B16-F1. The assay is described as follows: Antiproliferative activity against mouse B16-F1 cells assessed as inhibition of cell growth after 48 hrs by sulforhodamine B colorimetric assay. Type of assay: functional. Conditions: B16-F1, 48 h. In short, it runs like this:
(§1)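 Melanoma cells in DMEM with 5% FBS, 1% penicillin/streptomycin, 0.05% insulin; 5000 cells/well in U-bottom wells. After 12 h medium changed and compound added at 8 concentrations for 48 h; Taxol positive control, cells plus medium as negative control. Fixed with 10% TCA, stained with 0.4% SRB in 1% acetic acid 30 min RT, dye released with 10 mM Tris base, A490. Triplicate, ±SEM.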

Another assay concerns A-375. As to the kind of experiment: Antiproliferative activity against human A375 cells assessed as inhibition of cell growth after 48 hrs by sulforhodamine B colorimetric assay. Type of assay: functional. As to conditions: A-375, 48 h. A digest of the protocol: as §1
For orientation: In SRB staining, fixed cells bind dye roughly in proportion to their protein.

In assay [1] the target is T1, Calpain-1 catalytic subunit (Sus scrofa, UniProt P35750).
T1 sequence (P35750 whole entry): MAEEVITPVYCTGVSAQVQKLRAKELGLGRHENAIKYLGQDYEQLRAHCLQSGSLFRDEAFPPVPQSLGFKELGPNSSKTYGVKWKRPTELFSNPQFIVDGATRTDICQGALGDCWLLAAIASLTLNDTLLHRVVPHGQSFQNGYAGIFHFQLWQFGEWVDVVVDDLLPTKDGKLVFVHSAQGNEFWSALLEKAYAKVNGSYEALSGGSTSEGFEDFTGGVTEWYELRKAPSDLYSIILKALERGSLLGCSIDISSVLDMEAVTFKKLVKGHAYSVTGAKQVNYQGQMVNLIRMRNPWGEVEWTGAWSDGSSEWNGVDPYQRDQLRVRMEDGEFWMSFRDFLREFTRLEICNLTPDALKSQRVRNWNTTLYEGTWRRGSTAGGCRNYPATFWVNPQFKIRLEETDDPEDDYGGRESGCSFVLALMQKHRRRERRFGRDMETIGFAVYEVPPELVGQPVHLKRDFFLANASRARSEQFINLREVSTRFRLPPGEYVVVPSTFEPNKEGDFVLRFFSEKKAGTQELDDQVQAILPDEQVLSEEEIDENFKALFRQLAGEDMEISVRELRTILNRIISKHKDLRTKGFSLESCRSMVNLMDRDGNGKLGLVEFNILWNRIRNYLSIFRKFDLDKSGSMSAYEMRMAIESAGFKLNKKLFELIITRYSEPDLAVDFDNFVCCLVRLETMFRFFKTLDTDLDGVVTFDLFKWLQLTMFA
The assay is described as follows: Inhibition of mu-calpain in porcine erythrocyte using Suc-Leu-Tyr-AMC as substrate by microtiter plate assay based Dixon plot analysis. In short, it runs like this:
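Porcine erythrocyte µ-calpain (1 µg) in 50 mM Tris-HCl pH 7.4, 50 mM NaCl, 10 mM DTT, 1 mM EDTA, 1 mM EGTA, 5 mM CaCl2, with 0.2 mM or 1.0 mM Suc-Leu-Tyr-AMC and varying inhibitor in DMSO (2% total). Ki from Dixon plots of initial velocity (1/v vs inhibitor concentration), r above 0.95; no correction for slow binding or autolysis; mean of triplicates.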

In the next assay the test system is PC-3. The assay is described as follows: Antiproliferative activity against human PC3 cells assessed as inhibition of cell growth after 72 hrs by MTT assay. As to conditions: PC-3, 72 h. Type of assay: functional. A digest of the protocol: (§2)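 Cells seeded at 2,000–15,000/well, exposed to drug for 72 h at 37 °C, 5% CO2; untreated wells as negative control. MTT (5 mg/mL) added for the final 2–4 h; plates spun, formazan dissolved in DMSO, A595. Percent survival vs concentration fitted by nonlinear regression for IC50. Triplicate. PC3 grown in RPMI-1640, DU145 in EMEM, each with 10% FBS; DU145 tested at 1 and 2 µM.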
In general terms: Formazan colour is commonly taken as a measure of viable cells.

The subject of assay [2] is DU-145. The assay is described as follows: Antiproliferative activity against human DU145 cells assessed as inhibition of cell growth at 1 to 2 uM after 72 hrs by MTT assay. Type of assay: functional, cell-based. In short, it runs like this:
as §2

In assay [3] the test system is DU-145. The assay is described as follows: Antiinvasive activity against human DU145 cells assessed as inhibition of cell invasion after 48 hrs by matrigel cell invasion assay. Type of assay: functional, cell-based. In short, it runs like this:
(§3)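 DU-145 cells (20,000) seeded in serum-free medium with 1% BSA in upper chamber, 37 °C for 24 h; lower chamber 10% FBS as chemoattractant. Upper medium then replaced with serum-free medium with or without compound at 1.0, 1.5 or 2.0 µM. After 48 h, non-invading cells swabbed off; invading cells fixed, stained, counted. Triplicate; expressed as percentage of untreated cells.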

Assay [4] concerns DU-145. The assay is described as follows: Antiinvasive activity against human DU145 cells assessed as inhibition of cell invasion at 2 uM after 48 hrs by matrigel cell invasion assay. The class given is functional. Conditions: DU-145, 48 h. In short, it runs like this: as §3

For `CC(C)C[C@@H](C=O)NC(=O)[C@@H](NS(=O)(=O)c1ccc(/N=N/c2ccccc2)cc1)C(C)C`, the GI50 – broadly, the concentration giving 50% growth inhibition – in the assay with B16-F1 was found to be 13.7 µM; with A-375, 12.9 µM; with PC-3 it was 27.3 µM. The pKi (commonly the negative decadic logarithm of the Ki, by convention in mol/L) in assay [1] was 7.74.

For `CC(C)C[C@@H](C=O)NC(=O)[C@@H]1CCCN1S(=O)(=O)c1ccc(/N=N/c2ccccc2)cc1`, the GI50 in the assay on B16-F1 came out at 13.6 µM; in the assay with A-375, 4.1 µM; in the assay with PC-3 it was 5.6 µM. Moreover, the pKi in assay [1] was 6.56.

As for `CC(C)C[C@H](NC(=O)[C@@H](NS(=O)(=O)c1ccc(/C=C/c2ccccc2)cc1)C(C)C)C(=O)C(N)=O`, the GI50 in the assay with B16-F1 came out at 17.2 µM; in the assay with A-375 it was 16 µM; in the assay with PC-3, 6.02 µM. The negative-log Ki (pKi) in assay [1] was 8.05.

In the case of `CC(C)C[C@@H](C=O)NC(=O)[C@@H](NS(=O)(=O)c1ccc(/C=C/c2ccccc2)cc1)C(C)C`, the GI50 in the assay on B16-F1 was determined as 10.3 µM; in the assay with A-375 it was 9.4 µM; with PC-3, 23 µM. The same compound showed a negative logarithm of the Ki (pKi) in assay [1] of 7.85.

Consider `CC(=O)O[C@H]1C(=O)[C@@]2(C)[C@H]([C@H](OC(=O)c3ccccc3)[C@]3(O)C[C@H](OC(=O)[C@H](O)[C@@H](NC(=O)c4ccccc4)c4ccccc4)C(C)=C1C3(C)C)[C@]1(OC(C)=O)CO[C@@H]1C[C@@H]2O` [PACLITAXEL], for which the GI50 was determined as 0.02 µM in the assay on B16-F1, 0.01 µM in the assay with A-375 and 0.03 µM in the assay on PC-3.

On to `CC(C)C[C@H](NC(=O)[C@@H](NS(=O)(=O)c1ccc(/N=N/c2ccccc2)cc1)C(C)C)C(=O)C(N)=O`, for which the result in the assay with DU-145 [2] was inactive. The results for the GI50 in the assay on B16-F1, in the assay with A-375 and in the assay on PC-3 were 18.7 µM, 22.2 µM and 24.1 µM, respectively. In the assay with DU-145 [3], the inhibition (commonly the relative decrease from the control value, in per cent) was “Dose-dependent effect”. This compound also showed a negative logarithm of the Ki (pKi) in assay [1] of 7.80. Moreover, the inhibition at 2 µM in the assay on DU-145 [4] came to 80%.

In assay [1], `CC(C)[C@H](NC(=O)OCc1ccccc1)C(=O)N[C@H](C=O)Cc1ccccc1` (Cbz-Val-Phe-aldehyde) gave a pKi of 8.00.
